Screens deposited in PubChem by several laboratories.
APP 5'UTR act – activates APP 5'UTR luciferase reporter; SH-SY5Y APP 5'UTR luciferase reporter, luminescence; zero percent = DMSO vehicle wells; activation, % at 2 µM; 1% of 190,000 active; AID 1276;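 active = activation above a set limit, based on mean plus 3 SD of controls, cut at about 140% in these data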
PPC-1+TRAIL kill – kills PPC-1 cancer cells in the presence of TRAIL; cell killing (% activity), % at 4 µM or 5 µM; AID 1443; PPC-1 cells + TRAIL, ATPLite viability luminescence; 0.41% of 220,000 active;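 active = cell killing above 50% in the first pass at 4 µM, then a duplicate retest at 5 µM averaging 50% or more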;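 note: plate controls were cells with TRAIL plus DMSO for no effect and medium-only wells lacking cells for full effect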
FLuc inhib CS – inhibits firefly luciferase, flagging false hits in luciferase inhibition screens; P08659; ATPLite firefly luciferase biochemical luminescence, 10 min; inhibition, % at 10 µM; 1.5% of 200,000 active; AID 1006;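 active = inhibition above about 50% when tested at 10 µM, limit read from the data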
Target sequence (P08659 whole entry, looked up): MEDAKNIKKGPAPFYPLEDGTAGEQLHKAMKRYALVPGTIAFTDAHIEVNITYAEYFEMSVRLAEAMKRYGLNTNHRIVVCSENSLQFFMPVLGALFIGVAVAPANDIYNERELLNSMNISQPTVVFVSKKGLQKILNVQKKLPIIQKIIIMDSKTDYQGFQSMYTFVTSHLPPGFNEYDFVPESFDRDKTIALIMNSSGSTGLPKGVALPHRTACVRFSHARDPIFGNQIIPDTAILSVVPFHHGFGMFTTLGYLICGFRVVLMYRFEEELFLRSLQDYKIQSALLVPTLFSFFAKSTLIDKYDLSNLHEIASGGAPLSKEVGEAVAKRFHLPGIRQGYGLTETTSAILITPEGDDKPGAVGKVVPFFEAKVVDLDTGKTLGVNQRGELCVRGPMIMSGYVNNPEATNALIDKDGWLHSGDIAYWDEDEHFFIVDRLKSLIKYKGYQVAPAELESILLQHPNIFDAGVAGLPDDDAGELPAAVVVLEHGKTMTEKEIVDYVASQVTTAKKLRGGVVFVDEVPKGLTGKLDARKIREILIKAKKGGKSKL
C8 TRAIL sens – caspase-8 TRAIL sensitization | 1% of 360,000 active | NB7+C8 cells + TRAIL, ATPlite viability luminescence | inhibition (viability loss, TRAIL sensitization), % at 10 µM;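 active = compounds causing at least 50% loss of cell viability in the single-dose screen, relative to plate controls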
NF-kB neuron act – compounds increasing NF-kB expression in human neuronal cells; NF-kB reporter expression; hits give high values; fold change at 12.5 µM; 1.6% of 190,000 active; in the data active = fold change above about 3.3
FLuc act counter – affects firefly luciferase, flagging false hits in luciferase stimulation screens | AID 1027 | 200,000 tested, under 10 active | ATPlite luciferase biochemical, luminescence, 10 min; 0 = ATP-free wells, 1 = DMSO control | P08659 | activation factor at 10 µM;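 active = luciferase activation factor, scaled between plate controls, of at least 2 with compound at 10 µM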
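Material: Luciferase/luciferin reagent mix; Doses: test compounds dosed from 2 mM stocks in 100% DMSO; Schedule: 10 min incubation after luciferase reagent addition, room temperature; Measured by: luminescence from luciferase reaction; Read-out: luminescence gain marking luciferase activators.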
* marks the source's active call; other numbers are inactive results; / = no result given. Hits are enriched below; roughly 2.2% of the tested compounds scored in any of these assays.

SMILES	APP 5'UTR act	PPC-1+TRAIL kill	FLuc inhib CS	C8 TRAIL sens	NF-kB neuron act	FLuc act counter
O=C(NC1CCN(S(=O)(=O)c2cccc([N+](=O)[O-])c2)CC1)C1CCCCC1	/	/	/	-1	/	/
COc1ccc(/C=N/Nc2cc(N(C)C)nc(N(C)C)n2)cc1	1	2	-2	28	0.96	1
CCCCNC(=O)C[C@@H]1C[C@@]2(C(=O)OCC)CCC=C2N(CCC2=CCCCC2)C1=O	/	/	/	-3	/	/
Cc1nn(Cc2ccccc2Cl)c(Cl)c1C(=O)NCCc1ccccc1	/	16	22	5	3.5*	0.8
Cc1ccc(N=C2NC(=O)/C(=C/c3cccnc3)S2)c(C)c1	/	16	/	-9	/	/
c1ccc(Nc2nc(-c3cccnc3)cs2)nc1	194*	48	49	37	5*	0.5
CCOC(=O)N1N=C(c2ccc(C)cc2)CC1(O)C(F)(F)F (stereo unspecified)	/	28	54*	18	2.8	0.5
N/C(=N\OC(=O)c1ccc(Br)cc1)c1ccncc1	78	22	68*	-10	2.3	0.3
CN(C)c1ccc(N=Nc2ccccc2C(=O)OCC(=O)N(C)C2CCCCC2)cc1	9	27	68*	5	0.94	0.3
Nc1ccc2cc3[nH]c4cc(N)ccc4c3nc2c1	/	/	/	63*	/	/
CC(O)(c1ccc(F)c(F)c1)c1nc(-c2ccoc2)cs1 (stereo unspecified)	/	/	/	9	/	/
O=C(NN=Cc1ccccc1O)c1cccc([N+](=O)[O-])c1	/	/	/	10	/	/
CC1CCN(C(=O)CSc2nnc3c(n2)[nH]c2ccccc23)CC1	/	/	/	19	/	/
COC(=O)c1ccc(-c2ccc(/C=N/N3C(=O)C4C5C=CC(C6CC56)C4C3=O)o2)cc1 (stereo unspecified)	36	55*	-3	11	1.4	1
CSc1nc2ccc(NC(=O)c3ccccn3)cc2s1	/	/	/	82*	/	/
O=C(CC(=O)c1cc(Cl)ccc1O)c1ccccc1	58	11	-1	26	2	1
c1ccc2[nH]c(NN=C3CCCCCC3)nc2c1	46	20	82*	16	1.1	0.2
O=C(/C=C/c1ccc2c(c1)OCO2)c1ccc(F)cc1	20	6	48	19	1.6	0.5
COc1ccc(-n2nc(C(=O)NCC(=O)N3CCN(c4ccccn4)CC3)c3ccccc3c2=O)cc1	33	44	68*	29	1	0.3
Cc1ccoc1C(=O)Nc1ccc(CC(=O)O)cc1	-79	38	57*	29	0.58	0.4
CSc1ccccc1C(=O)NCc1ccc(S(N)(=O)=O)cc1	7	16	-6	-1	0.9	1.1
COc1ccc(-c2noc(CCC(=O)NC3CCCCC3)n2)cc1OC	-8	13	1	1	0.96	1
COc1ccc(C(=O)Nc2ccc3oc(-c4cccc(F)c4)nc3c2)cc1OC	1	16	-6	12	1.1	1.1
O=C1/C(=C\c2ccccc2)CCc2c1[nH]c1ccccc21	162*	-11	10	13	4.7*	0.9
Cc1ccc(NC(=O)COc2ccccc2C(=O)NCCc2ccccc2)cc1	/	/	/	11	/	/
SMILES	APP 5'UTR act	PPC-1+TRAIL kill	FLuc inhib CS	C8 TRAIL sens	NF-kB neuron act	FLuc act counter
O=c1ccc(-c2ccccc2)nn1Cc1ccc(F)cc1Cl	/	/	/	9	/	/
NC1=NC[C@H](Cc2ccc(O)cc2)N1CCc1cc(C(F)(F)F)cc(C(F)(F)F)c1	/	0	/	1	/	/
CC1CCCCC12NC(=O)N(CC(=O)NCCc1c[nH]c3ccccc13)C2=O (stereo unspecified)	/	/	/	5	/	/
Nc1cc2nc[nH]c2cc1N	163*	16	15	4	1.6	0.8
CC(=O)c1ccc(N2CCN(c3ccc4cc(S(=O)(=O)N5CCC(C)CC5)ccc4n3)CC2)cc1	/	/	/	60*	/	/
CCOC(=O)CCNC(=O)c1ccc2nc(C3CCCCC3)oc2c1	/	/	/	-20	/	/
Cc1nn(-c2ccccc2)c2nc(N)c(C#N)c(-c3ccc(F)cc3)c12	2	12	0	58*	0.93	1
CN(C)S(=O)(=O)c1ccc2nc(NC(=O)c3cccs3)sc2c1	129	49	64*	47	3.5*	0.4
CC(C)(C)OC(=O)N/N=C\c1ccc[nH]1	34	28	62*	2	2.2	0.4
C/C(=N\NC(=O)c1ccc2ccccc2c1)c1cccs1	/	/	/	55*	/	/
Cc1ccc(S(=O)(=O)N2CCCC2)cc1C(=O)Nc1ccc(-n2cnnn2)cc1	/	/	/	-4	/	/
Cc1cc(NC(=O)c2ccc(Cl)cc2)no1	126	20	59*	41	2.9	0.4
COc1ccc(C(=O)NC(=O)NC2(C(Cl)(Cl)Cl)OCCO2)cc1	226*	4	14	-3	5.1*	0.9
CCOC(=O)c1c(C)oc2c1cc(O)c1ccccc12	172*	36	4	2	3.3*	1
O=C(N/N=C/C1CCCCC1)c1cc(Cl)ccc1O	-2	11	50*	-17	1.1	0.5
O=C(Nc1ncc2c(n1)CC(c1ccco1)CC2=O)c1ccccc1 (stereo unspecified)	1	58*	-10	0	1.2	1.1
CN1C(C(=O)N2CCc3ccccc3C2)=CC(c2ccc(F)cc2)=NS1(=O)=O	/	/	/	6	/	/
FC(F)C(F)(F)C(F)(F)C(F)(F)c1cc(-c2ccccc2)n[nH]1	25	12	-8	20	5.1*	1.1
Cc1cc(C)cc(C(=O)OCC(=O)N2CCCCCC2)c1	/	/	/	-22	/	/
O=C(CSC(=S)N1CCCCC1)c1ccccc1	242*	34	76*	54*	3.3*	0.2
CC(=O)Oc1ccc(NC(=O)CSc2ccccc2)cc1	-1	-2	-2	4	4.2*	1
CCN1CCN(Cc2ccc(NC(=O)Nc3cccs3)cc2)CC1	75	7	74*	32	1.2	0.3
CCOC(=O)c1nn(-c2ccc(Br)cc2)cc1C(=O)c1cccc2ccccc12	7	18	-1	8	6.4*	1
O=C(Nc1ccc(NC(=O)C2CC2)cc1)c1ccco1	/	/	/	55*	/	/
O=C(Nc1cccc(-n2cnnn2)c1)c1ccc(C(F)(F)F)cc1	/	/	/	49*	/	/
SMILES	APP 5'UTR act	PPC-1+TRAIL kill	FLuc inhib CS	C8 TRAIL sens	NF-kB neuron act	FLuc act counter
O=C1c2ccc(Cl)cc2S(=O)(=O)c2cccc(C(=O)N3CCC(Cc4ccccc4)CC3)c21	/	/	/	93*	/	/
OCCN1CCN(Cc2cc(Cl)c3cccnc3c2O)CC1	0	16	-2	-3	0.77	1
COc1ccc(CN2C[C@@H](CO)O[C@@H](n3cnc4c(NC5CC5)ncnc43)C2)cc1	/	/	/	4	/	/
N#Cc1ccc(OCc2c(-c3ccccc3)nnn2CC(=O)O)cc1	/	/	/	-6	/	/
COC(=O)c1nnn(-c2nonc2N)c1CSc1nnc(N)s1	9	8	-8	9	1.1	1.1
CC(C)C1N(C(=O)N2CCOCC2)CCN1S(=O)(=O)c1ccccc1 (stereo unspecified)	/	/	/	7	/	/
Cc1ccccc1CSCC(Nc1ccc(C(=O)O)cc1[N+](=O)[O-])C(=O)O (stereo unspecified)	-6	1	-6	-27	1	1.1
